ChEMBL document CHEMBL4014269, “Antibacterial and Hypoglycemic Diterpenoids from Salvia chamaedryoides” (J Nat Prod, 2017)
In brackets after ≈: the same amount, converted by molar mass. Activity calls are given as the source filed them. No cut-off for these calls is given here.

How the values were obtained:
[1] = tested on: Moraxella catarrhalis; assay: Antibacterial activity against Moraxella catarrhalis isolate MB 15 after 24 hrs by microdilution assay; assay type: functional
Method in brief: (§1)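 Clinical isolates from various clinical specimens, identified by standard procedures and kept in a hospital microbiology laboratory collection. The MIC was read by broth microdilution, following a method described in earlier work.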

[2] = tested on: Enterococcus faecalis; assay: Antibacterial activity against Enterococcus faecalis isolate MB 3 after 24 hrs by microdilution assay; assay type: functional; conditions: isolate MB 3, 24 h
Method in brief: (§2)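 Clinical isolates from a hospital microbiology collection, identified by standard procedures; MICs by broth microdilution.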

[3] = tested on: Staphylococcus epidermidis; assay: Antibacterial activity against methicillin-resistant Staphylococcus epidermidis isolate MB 26 after 24 hrs by microdilution assay; assay type: functional; conditions: isolate MB 26, 24 h; method in brief: as §1
[4] = tested on: Staphylococcus epidermidis; assay: Antibacterial activity against methicillin-sensitive Staphylococcus epidermidis isolate MB 65 after 24 hrs by microdilution assay; assay type: functional; conditions: isolate MB 65, 24 h; method in brief: as §2
[5] = tested on: Staphylococcus aureus; assay: Antibacterial activity against methicillin-sensitive Staphylococcus aureus isolate MB 21 after 24 hrs by microdilution assay; assay type: functional; conditions: isolate MB 21, 24 h; method in brief: as §2
[6] = tested on: Enterococcus faecium; assay: Antibacterial activity against vancomycin-resistant Enterococcus faecium isolate MB 2 after 24 hrs by microdilution assay; assay type: functional; conditions: isolate MB 2, 24 h; method in brief: as §1
[7] = tested on: Enterococcus faecalis; assay: Antibacterial activity against vancomycin-resistant Enterococcus faecalis isolate MB 51 after 24 hrs by microdilution assay; assay type: functional; conditions: isolate MB 51, 24 h; method in brief: as §1
[8] = tested on: Enterococcus faecium; assay: Antibacterial activity against vancomycin-resistant Enterococcus faecium isolate MB 50 after 24 hrs by microdilution assay; assay type: functional; conditions: isolate MB 50, 24 h; method in brief: as §1
[9] = tested on: Staphylococcus epidermidis; assay: Antibacterial activity against methicillin-resistant Staphylococcus epidermidis isolate MB 64 after 24 hrs by microdilution assay; assay type: functional; conditions: isolate MB 64, 24 h; method in brief: as §1
[10] = tested on: Candida albicans; assay: Antifungal activity against Candida albicans isolate MB 31 after 48 hrs by microdilution assay; assay type: functional; method in brief: as §1
[11] = tested on: Klebsiella pneumoniae; assay: Antibacterial activity against Klebsiella pneumoniae isolate MB 11 after 24 hrs by microdilution assay; assay type: functional; method in brief: as §1
[12] = tested on: Enterococcus faecium; assay: Antibacterial activity against vancomycin-resistant Enterococcus faecium isolate MB 23 after 24 hrs by microdilution assay; assay type: functional; conditions: isolate MB 23, 24 h; method in brief: as §1
[13] = tested on: Enterococcus faecalis; assay: Antibacterial activity against vancomycin-resistant Enterococcus faecalis isolate MB 49 after 24 hrs by microdilution assay; assay type: functional; conditions: isolate MB 49, 24 h; method in brief: as §1
[14] = tested on: Nakaseomyces glabratus; assay: Antifungal activity against Candida glabrata isolate MB 8 after 48 hrs by microdilution assay; assay type: functional; method in brief: as §1
[15] = tested on: Escherichia coli; assay: Antibacterial activity against Escherichia coli isolate MB 123 after 24 hrs by microdilution assay; assay type: functional; method in brief: as §1
[16] = tested on: Staphylococcus aureus; assay: Antibacterial activity against methicillin-resistant Staphylococcus aureus isolate MB 10 after 24 hrs by microdilution assay; assay type: functional; conditions: isolate MB 10, 24 h; method in brief: as §1
[17] = tested on: Staphylococcus aureus; assay: Antibacterial activity against methicillin-resistant Staphylococcus aureus isolate MB 9 after 24 hrs by microdilution assay; assay type: functional; conditions: isolate MB 9, 24 h; method in brief: as §1
[18] = tested on: Proteus mirabilis; assay: Antibacterial activity against Proteus mirabilis isolate MB 14 after 24 hrs by microdilution assay; assay type: functional; method in brief: as §1
[19] = tested on: Staphylococcus aureus; assay: Antibacterial activity against methicillin-resistant Staphylococcus aureus isolate MB 18 after 24 hrs by microdilution assay; assay type: functional; conditions: isolate MB 18, 24 h; method in brief: as §1
[20] = tested on: Enterococcus faecium; assay: Antibacterial activity against Enterococcus faecium isolate MB 55 after 24 hrs by microdilution assay; assay type: functional; conditions: isolate MB 55, 24 h; method in brief: as §1
[21] = tested on: Staphylococcus epidermidis; assay: Antibacterial activity against methicillin-resistant Staphylococcus epidermidis isolate MB 20 after 24 hrs by microdilution assay; assay type: functional; conditions: isolate MB 20, 24 h; method in brief: as §1
[22] = tested on: Enterococcus faecalis; assay: Antibacterial activity against vancomycin-resistant Enterococcus faecalis isolate MB 1 after 24 hrs by microdilution assay; assay type: functional; conditions: isolate MB 1, 24 h; method in brief: as §1
[23] = molecular target: alpha-glucosidase (Saccharomyces cerevisiae); assay: Inhibition of alpha-glucosidase (Saccharomyces cerevisiae) using 4-nitrophenyl alpha-D-glucopyranoside as substrate after 10 mins
[24] = molecular target: Alpha-amylase (Sus scrofa); assay: Inhibition of alpha-amylase (hog pancreas) using starch as substrate preincubated for 10 mins followed by substrate addition measured after 10 mins by dinitrosalicylic acid color reagent based assay

SMILES	Activity [1]	MIC [2]	MIC [3] [µg/mL]	MIC [4] [µg/mL]	MIC [5] [µg/mL]	MIC [6] [µM]	MIC [7]	MIC [8]	MIC [9] [µg/mL]	Activity [10]	Activity [11]	MIC [12]	MIC [13]	Activity [14]	Activity [15]	MIC [16] [µg/mL]	MIC [17] [µg/mL]	Activity [18]	MIC [19] [µg/mL]	MIC [20]	further results
CC(C)c1cc2c(c(O)c1O)[C@@]13CCCC(C)(C)[C@@H]1[C@H](OC3=O)C2=O	inactive	93 µM	> 128	> 128	> 128	186 (≈ 64.1 µg/mL)	93 µM	93 µM	> 128	inactive	inactive	93 µM	186 µM	inactive	inactive	> 128	> 128	inactive	> 128	186 µM	MIC [21]: > 128 µg/mL; MIC [22]: 186 µM
C[C@]12C[C@H](c3ccoc3)OC(=O)[C@@]1(O)[C@@H](O)C[C@@]13COC(=O)C1=CC[C@@H](O)[C@@H]32	–	–	–	–	–	–	–	–	–	–	–	–	–	–	–	–	–	–	–	–	IC50 [23]: 113.2 µg/mL (≈ 290 µM); IC50 [24]: 238.1 µg/mL (≈ 610 µM)
O=C1OCC=C1[C@H]1CCc2ccc3c(c2C1)[C@H](c1ccoc1)OC3=O	inactive	> 128 µg/mL	> 128	> 128	> 128	381 (≈ 128 µg/mL)	> 128 µg/mL	381 µM	> 128	inactive	inactive	381 µM	> 128 µg/mL	inactive	inactive	> 128	> 128	inactive	> 128	381 µM	MIC [21]: > 128 µg/mL; MIC [22]: > 128 µg/mL
C[C@]12C[C@H](c3ccoc3)OC(=O)[C@@]1(O)[C@H](O)C[C@@]13COC(=O)C1=CCC[C@@H]32	inactive	> 128 µg/mL	> 128	> 128	> 128	342 (≈ 128 µg/mL)	> 128 µg/mL	> 128 µg/mL	> 128	inactive	inactive	342 µM	> 128 µg/mL	inactive	inactive	> 128	> 128	inactive	> 128	342 µM	MIC [21]: > 128 µg/mL; MIC [22]: > 128 µg/mL
C[C@]12C[C@H](c3ccoc3)OC(=O)[C@@H]1[C@H](O)C[C@@]13COC(=O)C1=CC=C[C@H]32	–	–	–	–	–	–	–	–	–	–	–	–	–	–	–	–	–	–	–	–	IC50 [24]: 53.5 µg/mL (≈ 150 µM)
C[C@]12C[C@H](c3ccoc3)OC(=O)[C@@H]1[C@H](O)C[C@]13COC(=O)C1=CC=C[C@@H]32	inactive	> 128 µg/mL	> 128	> 128	> 128	359 (≈ 128 µg/mL)	> 128 µg/mL	359 µM	> 128	inactive	inactive	> 128 µg/mL	> 128 µg/mL	inactive	inactive	> 128	> 128	inactive	> 128	> 128 µg/mL	MIC [21]: > 128 µg/mL; MIC [22]: > 128 µg/mL
C[C@]12C[C@H](c3ccoc3)OC(=O)[C@]1(O)[C@H](O)C[C@@]13COC(=O)C1=CCC[C@@H]32	inactive	342 µM	> 128	> 128	> 128	171 (≈ 64.1 µg/mL)	85.5 µM	171 µM	> 128	inactive	inactive	342 µM	171 µM	inactive	inactive	> 128	> 128	inactive	> 128	342 µM	MIC [21]: > 128 µg/mL; MIC [22]: 171 µM
CC(=O)O[C@H](C[C@@]1(C)[C@H](C)[C@H](O[C@@H]2O[C@H](CO)[C@@H](O)C(=O)[C@H]2O)C[C@@]23COC(=O)C2=CCC[C@@H]31)c1ccoc1	inactive	117 µM	> 128	> 128	> 128	234 (≈ 128 µg/mL)	117 µM	234 µM	> 128	inactive	inactive	> 128 µg/mL	234 µM	inactive	inactive	> 128	> 128	inactive	> 128	> 128 µg/mL	MIC [21]: > 128 µg/mL; MIC [22]: 234 µM
C[C@@]12/C=C/C=C\C3=C(COC3=O)C[C@@H](O)[C@H]1C(=O)O[C@@H](c1ccoc1)C2	inactive	89.9 µM	> 128	> 128	> 128	89.9 (≈ 32 µg/mL)	89.9 µM	180 µM	> 128	inactive	inactive	180 µM	180 µM	inactive	inactive	> 128	> 128	inactive	> 128	89.9 µM	MIC [21]: > 128 µg/mL; MIC [22]: 180 µM
